Values after ≈ are worked out from the molar mass of the structure shown.
Key:
Klebsiella pneumoniae [1] = assay: Antibacterial activity against ESBL positive Klebsiella pneumoniae ATCC 700603 after 24 hrs by resazurin dye based microdilution assay; assay type: functional; conditions: Klebsiella pneumoniae, 700603, 24 h
Method in brief: (§1)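 MIC taken as the lowest concentration giving visible inhibition and/or by resazurin (1 mg/mL). Gentamicin was the control. Run in duplicate, repeated at least three times.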

Klebsiella pneumoniae [2] = assay: Antibacterial activity against carbapenemase positive Klebsiella pneumoniae BAA 1705 after 24 hrs by resazurin dye based microdilution assay; assay type: functional; conditions: BAA 1705, 24 h; method in brief: as §1
Leishmania panamensis = assay: Antileshmanial activity against EpiR/GFP fused Leishmania panamensis MHOM/CO/87/UA140 intracellular amastigotes infected in human […] cells after 72 hrs by flow cytometric method; assay type: functional, cell-based; conditions: MHOM/CO/87/UA140, 72 h
Method in brief: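 PMA-treated U-937 cells (3 × 10^5 cells/mL) infected with stationary-phase GFP L. panamensis promastigotes (15:1), 3 h at 34 °C, then washed. After 24 h, compounds added at 50, 12.5, 3.125 and 0.78 µg/mL for 72 h at 37 °C. EC50 by Probit; triplicate, two experiments.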

Candida albicans [3] = assay: Antifungal activity against Candida albicans ATCC 10231 incubated for 48 hrs under dark condition by broth microdilution method; assay type: functional; conditions: ATCC 10231, 48 h
Method in brief: (§2)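 CLSI M27-A3 broth microdilution in RPMI-1640, DMSO ≤1%, compounds at 250-0.98 µg/mL final. Inoculum 1-5 × 10^3 CFU/mL. Incubated 48 h at 30 °C in a moist dark chamber, read at OD405. MIC80 and MIC50 taken from % inhibition dose-response curves (mean ± SEM, triplicate). Amphotericin B was the positive control.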

Cryptococcus neoformans [4] = assay: Antifungal activity against Cryptococcus neoformans ATCC 32264 incubated for 48 hrs under dark condition by broth microdilution method; assay type: functional; conditions: ATCC 32264, 48 h; method in brief: as §2
Candida albicans [5] = assay: Growth inhibition of Candida albicans ATCC 10231 at 250 ug/ml incubated for 48 hrs under dark condition by broth microdilution method relative to control; assay type: functional; conditions: ATCC 10231, 48 h, read-out: GI
Method in brief: (§3)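 CLSI M27-A3 broth microdilution in RPMI-1640, DMSO ≤1%. Inoculum 1-5 × 10^3 CFU/mL. Incubated 48 h at 30 °C, dark. % inhibition = 100 − (OD405 test − sterility control)/(OD405 growth control − sterility control), with growth and sterility control wells. Triplicate.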

Candida albicans [6] = assay: Growth inhibition of Candida albicans ATCC 10231 at 125 ug/ml incubated for 48 hrs under dark condition by broth microdilution method relative to control; assay type: functional; conditions: ATCC 10231, 48 h, read-out: GI; method in brief: as §3
Candida albicans [7] = assay: Growth inhibition of Candida albicans ATCC 10231 at 62.5 ug/ml incubated for 48 hrs under dark condition by broth microdilution method relative to control; assay type: functional; conditions: ATCC 10231, 48 h, read-out: GI; method in brief: as §3
Candida albicans [8] = assay: Growth inhibition of Candida albicans ATCC 10231 at 31.25 ug/ml incubated for 48 hrs under dark condition by broth microdilution method relative to control; assay type: functional; conditions: ATCC 10231, 48 h, read-out: GI; method in brief: as §3
Candida albicans [9] = assay: Growth inhibition of Candida albicans ATCC 10231 at 15.62 ug/ml incubated for 48 hrs under dark condition by broth microdilution method relative to control; assay type: functional; conditions: ATCC 10231, 48 h, read-out: GI; method in brief: as §3
Candida albicans [10] = assay: Growth inhibition of Candida albicans ATCC 10231 at 7.8 ug/ml incubated for 48 hrs under dark condition by broth microdilution method relative to control; assay type: functional; conditions: ATCC 10231, 48 h, read-out: GI; method in brief: as §3
Candida albicans [11] = assay: Growth inhibition of Candida albicans ATCC 10231 at 3.4 ug/ml incubated for 48 hrs under dark condition by broth microdilution method relative to control; assay type: functional; conditions: ATCC 10231, 48 h, read-out: GI
Cryptococcus neoformans [12] = assay: Growth inhibition of Cryptococcus neoformans ATCC 32264 at 250 ug/ml incubated for 48 hrs under dark condition by broth microdilution method relative to control; assay type: functional; conditions: ATCC 32264, 48 h, read-out: GI; method in brief: as §3
Cryptococcus neoformans [13] = assay: Growth inhibition of Cryptococcus neoformans ATCC 32264 at 125 ug/ml incubated for 48 hrs under dark condition by broth microdilution method relative to control; assay type: functional; conditions: ATCC 32264, 48 h, read-out: GI; method in brief: as §3
Cryptococcus neoformans [14] = assay: Growth inhibition of Cryptococcus neoformans ATCC 32264 at 62.5 ug/ml incubated for 48 hrs under dark condition by broth microdilution method relative to control; assay type: functional; conditions: ATCC 32264, 48 h, read-out: GI; method in brief: as §3
Cryptococcus neoformans [15] = assay: Growth inhibition of Cryptococcus neoformans ATCC 32264 at 31.25 ug/ml incubated for 48 hrs under dark condition by broth microdilution method relative to control; assay type: functional; conditions: ATCC 32264, 48 h, read-out: GI; method in brief: as §3
Cryptococcus neoformans [16] = assay: Growth inhibition of Cryptococcus neoformans ATCC 32264 at 15.62 ug/ml incubated for 48 hrs under dark condition by broth microdilution method relative to control; assay type: functional; conditions: ATCC 32264, 48 h, read-out: GI; method in brief: as §3
Cryptococcus neoformans [17] = assay: Growth inhibition of Cryptococcus neoformans ATCC 32264 at 7.8 ug/ml incubated for 48 hrs under dark condition by broth microdilution method relative to control; assay type: functional; conditions: ATCC 32264, 48 h, read-out: GI; method in brief: as §3
Cryptococcus neoformans [18] = assay: Growth inhibition of Cryptococcus neoformans ATCC 32264 at 3.4 ug/ml incubated for 48 hrs under dark condition by broth microdilution method relative to control; assay type: functional; conditions: ATCC 32264, 48 h, read-out: GI
Staphylococcus aureus [19] = assay: Antibacterial activity against methicillin-sensitive Staphylococcus aureus ATCC 25923 after 24 hrs by resazurin dye based microdilution assay; assay type: functional; conditions: ATCC 25923, 24 h; method in brief: as §1
Staphylococcus aureus [20] = assay: Antibacterial activity against methicillin-resistant Staphylococcus aureus ATCC 43300 after 24 hrs by resazurin dye based microdilution assay; assay type: functional; conditions: ATCC 43300, 24 h
Method in brief: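 Broth microdilution in Mueller Hinton broth, inoculum 5 × 10^5 – 8 × 10^5. Compound stocks diluted in MHB with 5% DMSO and 0.1% Tween 80. Incubation 24 h at 35-37 °C. MIC is the lowest concentration with visible growth inhibition and/or by resazurin (1 mg/mL) read-out. Gentamicin as control. Run in duplicate, replicated at least three times.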

Staphylococcus aureus [21] = assay: Antibacterial activity against vancomycin-intermediate Staphylococcus aureus after 24 hrs by resazurin dye based microdilution assay; assay type: functional; method in brief: as §1
Escherichia coli = assay: Antibacterial activity against Escherichia coli ATCC 25922 after 24 hrs by resazurin dye based microdilution assay; assay type: functional; conditions: ATCC 25922, 24 h; method in brief: as §1
Pseudomonas aeruginosa = assay: Antibacterial activity against Pseudomonas aeruginosa ATCC 27853 after 24 hrs by resazurin dye based microdilution assay; assay type: functional; conditions: ATCC 27853, 24 h; method in brief: as §1
Neisseria gonorrhoeae = assay: Antibacterial activity against beta lactamase positive Neisseria gonorrhoeae ATCC 31426 by oxidase test; assay type: functional
Method in brief: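 Agar dilution MIC on GC agar with 1% isovitalex containing increasing compound concentrations. Plates inoculated with about 1×10^4 CFU (5 µL). MIC is the lowest concentration that inhibited growth, with growth confirmed by oxidase test. Run in duplicate, repeated at least three times.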

Plasmodium falciparum = assay: Antiplasmodial activity against chloroquine-sensitive Plasmodium falciparum 3D7 assessed as reduction in parasitic LDH activity after 48 hrs by Malstat reagent based […] method; assay type: functional; conditions: 3D7, 48 h
Method in brief: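 Unsynchronized P. falciparum 3D7 at 0.5% parasitemia and 1% hematocrit in RPMI with 3% Albumax II. Exposed to 100, 25, 6.25 and 1.56 µg/mL for 48 h at 37 °C under 90% N2/5% CO2/5% O2. After three freeze-thaw cycles, LDH measured with Malstat and NBT/PES, 1 h in the dark, read at 650 nm. IC50 by Probit; triplicate, ≥2 experiments.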

U-937 = assay: Cytotoxicity against human U937 cells after 72 hrs by MTT assay; assay type: cell-based; conditions: u-937, 72 h
Method in brief: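 Exponentially growing U-937 at 1 × 10^5 cells/mL in RPMI-1640 with 10% FBS were exposed to 200, 50, 12.5 and 3.125 µg/mL for 72 h at 37 °C, 5% CO2. MTT for 3 h, stopped with isopropanol/SDS, formazan read at 570 nm, blank-corrected. LC50 by Probit from % viability against untreated cells. Triplicate, at least two independent experiments.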

Trypanosoma cruzi = assay: Antitrypanosomal activity against Trypanosoma cruzi Tulahuen intracellular amastigote harboring LacZ infected in human U937 cells after 72 hrs by CPRG/Nonidet reagent based spectrophotometric method; assay type: functional, cell-based; conditions: U-937, 72 h
Method in brief: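 U-937 cells at 2.5 × 10^5 cells/mL in RPMI-1640 with 10% serum and 0.1 µg/mL PMA were infected with β-galactosidase-transfected Tulahuen epimastigotes at 5 parasites per cell. Infected cells were exposed to 50, 12.5, 3.125 and 0.78 µg/mL for 72 h. CPRG (100 uM) and 0.1% Nonidet P-40 were added for 3 h, read at 570 nm. EC50 by Probit. Triplicate, at least two experiments; benznidazole as reference.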

Structure (SMILES)	MIC (Klebsiella pneumoniae [1])	MIC (Klebsiella pneumoniae [2])	EC50 (Leishmania panamensis)	MIC50 (Candida albicans [3])	MIC80 (Candida albicans [3])	MIC50 (Cryptococcus neoformans [4])	MIC80 (Cryptococcus neoformans [4])	inhibition of growth at 250 µg/mL (Candida albicans [5])	inhibition of growth at 125 µg/mL (Candida albicans [6])	inhibition of growth at 62.5 µg/mL (Candida albicans [7])	inhibition of growth at 31.25 µg/mL (Candida albicans [8])	inhibition of growth at 15.62 µg/mL (Candida albicans [9])	inhibition of growth at 7.8 µg/mL (Candida albicans [10])	inhibition of growth at 3.4 µg/mL (Candida albicans [11])	inhibition of growth at 250 µg/mL (Cryptococcus neoformans [12])	inhibition of growth at 125 µg/mL (Cryptococcus neoformans [13])	inhibition of growth at 62.5 µg/mL (Cryptococcus neoformans [14])	inhibition of growth at 31.25 µg/mL (Cryptococcus neoformans [15])	inhibition of growth at 15.62 µg/mL (Cryptococcus neoformans [16])	inhibition of growth at 7.8 µg/mL (Cryptococcus neoformans [17])	further results
Cc1ccc(C2=NN(c3ccccc3)C(c3cccc(Nc4ccnc5cc(Cl)ccc45)c3)C2)cc1 (stereo not given)	> 1000 µg/mL	> 1000 µg/mL	1.83 µg/mL (≈ 3.74 µM)	≥ 250 µg/mL	≥ 250 µg/mL	≥ 250 µg/mL	≥ 250 µg/mL	28.3%	22.9%	13.1%	12%	7.89%	2.53%	2.29%	31.5%	7.45%	4.01%	1.72%	0.86%	0%	inhibition of growth at 3.4 µg/mL (Cryptococcus neoformans [18]): 0%; MIC (Staphylococcus aureus [19]): > 1000 µg/mL; MIC (Staphylococcus aureus [20]): > 1000 µg/mL; MIC (Staphylococcus aureus [21]): > 1000 µg/mL; MIC (Escherichia coli): > 1000 µg/mL; MIC (Pseudomonas aeruginosa): > 1000 µg/mL; MIC (Neisseria gonorrhoeae): > 1000 µg/mL; EC50 (Plasmodium falciparum): 13.5 µg/mL (≈ 27.7 µM); LC50 (U-937): 1.4 µg/mL (≈ 2.86 µM); EC50 (Trypanosoma cruzi): 1.09 µg/mL (≈ 2.23 µM)
COc1cc(C2=NN(c3cc(Cl)cc(Cl)c3)C(c3cccc(Nc4ccnc5cc(Cl)ccc45)c3)C2)cc(OC)c1OC (stereo not given)	> 1000 µg/mL	> 1000 µg/mL	16.5 µg/mL (≈ 26 µM)	≥ 250 µg/mL	≥ 250 µg/mL	≥ 250 µg/mL	≥ 250 µg/mL	20.3%	10.6%	5.81%	5.79%	2.69%	1.1%	0.27%	25.6%	6.13%	3.82%	3.54%	3.54%	3.27%	inhibition of growth at 3.4 µg/mL (Cryptococcus neoformans [18]): 0%; MIC (Staphylococcus aureus [19]): > 1000 µg/mL; MIC (Staphylococcus aureus [20]): > 1000 µg/mL; MIC (Staphylococcus aureus [21]): > 1000 µg/mL; MIC (Escherichia coli): > 1000 µg/mL; MIC (Pseudomonas aeruginosa): > 1000 µg/mL; MIC (Neisseria gonorrhoeae): > 1000 µg/mL; EC50 (Plasmodium falciparum): 10.9 µg/mL (≈ 17.2 µM); LC50 (U-937): > 200 µg/mL; EC50 (Trypanosoma cruzi): 21.9 µg/mL (≈ 34.6 µM)
O=CN1N=C(c2ccccc2)CC1c1cccc(Nc2ccnc3cc(Cl)ccc23)c1 (stereo not given)	> 1000 µg/mL	> 1000 µg/mL	1.72 µg/mL (≈ 4.03 µM)	≥ 250 µg/mL	≥ 250 µg/mL	250 µg/mL (≈ 586 µM)	≥ 250 µg/mL	29.9%	16.9%	10.1%	8.44%	4.31%	4.3%	2.19%	54.1%	47.2%	34.4%	29.7%	20.7%	11.2%	inhibition of growth at 3.4 µg/mL (Cryptococcus neoformans [18]): 7.63%; MIC (Staphylococcus aureus [19]): > 1000 µg/mL; MIC (Staphylococcus aureus [20]): > 1000 µg/mL; MIC (Staphylococcus aureus [21]): > 1000 µg/mL; MIC (Escherichia coli): > 1000 µg/mL; MIC (Pseudomonas aeruginosa): > 1000 µg/mL; MIC (Neisseria gonorrhoeae): > 1000 µg/mL; EC50 (Plasmodium falciparum): 17.7 µg/mL (≈ 41.4 µM); LC50 (U-937): 1.3 µg/mL (≈ 3.05 µM); EC50 (Trypanosoma cruzi): > 0.6 µg/mL

Reference: ChEMBL document CHEMBL4038284, “Synthesis of novel quinoline-based 4,5-dihydro-1H-pyrazoles as potential anticancer, antifungal, antibacterial and antiprotozoal agents” (Eur J Med Chem, 2017)
